Our source for the Activity and EC50 values is ChEMBL document CHEMBL1158074, “Cytotoxic constituents from the formosan soft coral Clavularia inflata var. luzoniana” (J Nat Prod, 2006).

Values after ≈ are worked out from the molar mass of the structure shown. Active and inactive are the calls of the source. No cut-off for these calls is given here.

Assay [1] has as its system P388. In words: Cytotoxicity against mouse P388 cells. The assay is classed as functional. To be noted: for EC50: read-out: ED50 (the source's name). Put shortly:
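P-388 mouse lymphocytic leukemia cells were provided by an academic laboratory at the University of Illinois at Chicago. Activity is expressed as an ED50.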

In assay [2] the test system is HT-29. Briefly: Cytotoxicity against human HT 29 cells. In kind it is functional, cell-based. Put shortly:
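HT-29 human colon adenocarcinoma cells were obtained from the American Type Culture Collection. The value is reported as an ED50.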

In the case of `C=C1CC[C@H]2[C@@H]([C@@H]3[C@@H]1C[C@@H](O)[C@@]3(C)O)C2(C)C`, the outcome in assay [1] and in assay [2] was inactive.
`CC(=O)C(O)C[C@@H]1[C@@H]([C@@H]2[C@H]3CC[C@@]23C)C1(C)C` (stereo partly specified): the result in assay [1] and in assay [2] was inactive.
As to `C=C1CC/C=C(\C)C/C=C2/[C@H](C(C)C)[C@@H](O)C[C@@]2(C)CC1=O`, in assay [1], the EC50 was found to be 1.5 µg/mL (≈ 4.96 µM). In assay [2], the outcome was inactive.
Take `CC1(C)[C@@H]2[C@@H]3[C@H](C[C@@H](O)[C@@]3(C)O)[C@@](C)(O)CC[C@@H]21`: the outcome in assay [1] and in assay [2] was inactive.
On to `C=C1[C@@H]2[C@@H](OC(C)=O)OC=C([C@H](OC(C)=O)[C@@H](C=C(C)C)OC(C)=O)[C@H]2CC/C(C)=C/[C@H](OC(=O)c2ccccc2)[C@H]1O`, for which the EC50 in assay [1] amounted to 0.5 µg/mL (≈ 0.838 µM); in assay [2] (read-out: ED50 (the source's name)), 1.2 µg/mL (≈ 2.01 µM).
Turning to `C=C1CC/C=C(\C)C/C=C2/[C@H](C(C)C)CC[C@@]2(C)C[C@@H]1O`, in assay [1], the EC50 is 3.6 µg/mL (≈ 12.5 µM). For the same compound, the result in assay [2] was inactive.
Turning to `C=C1CC/C=C(\C)C/C=C2/[C@H](C(C)C)CC[C@@]2(C)CC1=O`, the values for the EC50 in assay [1] and in assay [2] (read-out: EC50) were 0.6 µg/mL (≈ 2.09 µM) and 2.8 µg/mL (≈ 9.77 µM), respectively.
In the case of `C=C1CC[C@H]2[C@@H]([C@H]3C(C)=CC[C@@]13OO)C2(C)C`, the outcome in assay [1] and in assay [2] was inactive.
